# Source: PubChem (several laboratories)
# A selection: hits, their analogues and other compounds. The true share with any hit is near 2.1%.
# Autophagy HCS = alters autophagy in cells. MEF GFP-LC3 puncta imaging; test concentration mostly 10 µM. calls only at 10 µM (by protocol). 190,000 compounds, 0.98% hits;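 active means percentage of spot-positive cells more than 3 SD above its plate mean, without a fluorescence outlier flag or 80% toxicity; inconclusive means no clear call, values can overlap the other calls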;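 further: spot-positive cell cutoff set from DMSO-treated cells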
# Dynein transport = dynein cargo transport inhibition; 3617.4 mouse cells, GR-EGFP nuclear translocation imaging; test concentration mostly 20 µM; stimulated with dexamethasone, 1 µM; hits give low values; z-score, hits read low; 220,000 compounds, 0.47% hits;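 active means plate z-score of nuclear minus cytoplasmic receptor signal below a set negative limit, without overly bright fluorescence or cell loss, cut at about -3.5 in these data, passing the limit was not always enough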;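 further: z-score of nuclear minus cytoplasmic ring GR-EGFP intensity difference per well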
#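 Buffer or medium: tet-free medium with charcoal-stripped serum / Also added: dexamethasone agonist, 1.0 µM final, for 30 min / Timing: induction 48 h, compound 1 h, agonist 30 min / Measured by: high-content fluorescence imaging after fixation / Read-out: nuclear-to-cytoplasmic GR-EGFP distribution per well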
# Insulin prom up = MIN6 insulin promoter up-regulation; z-score at 5 µM; MIN6 insulin promoter-GFP reporter, high-content imaging; hits give high values; 190,000 compounds, 0.3% hits;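 active means z-score above 3 at 5 µM with at least 500 cells counted in the well; inconclusive means wells under 500 cells, flagged as cytotoxic or low count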
# PERK inhibitor = human PERK inhibition, primary cell-based screen | Q9NZJ5 | CHO PERK-DD fusion, SEAP luminescence translation reporter | inhibition, % at 5.6 µM | 220,000 compounds, 0.17% hits;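 active means inhibition above the mean inhibition of all tested compounds plus 3 SD, set separately per screening campaign, cut at about 2.9% in these data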;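 further: PERK kinase domain activated by AP20187 dimerizer at 100 nM; 0% = DMSO with dimerizer and 100% = rapamycin at 8.4 µM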
# Target sequence (Q9NZJ5 whole entry, looked up, the tested form may be a part): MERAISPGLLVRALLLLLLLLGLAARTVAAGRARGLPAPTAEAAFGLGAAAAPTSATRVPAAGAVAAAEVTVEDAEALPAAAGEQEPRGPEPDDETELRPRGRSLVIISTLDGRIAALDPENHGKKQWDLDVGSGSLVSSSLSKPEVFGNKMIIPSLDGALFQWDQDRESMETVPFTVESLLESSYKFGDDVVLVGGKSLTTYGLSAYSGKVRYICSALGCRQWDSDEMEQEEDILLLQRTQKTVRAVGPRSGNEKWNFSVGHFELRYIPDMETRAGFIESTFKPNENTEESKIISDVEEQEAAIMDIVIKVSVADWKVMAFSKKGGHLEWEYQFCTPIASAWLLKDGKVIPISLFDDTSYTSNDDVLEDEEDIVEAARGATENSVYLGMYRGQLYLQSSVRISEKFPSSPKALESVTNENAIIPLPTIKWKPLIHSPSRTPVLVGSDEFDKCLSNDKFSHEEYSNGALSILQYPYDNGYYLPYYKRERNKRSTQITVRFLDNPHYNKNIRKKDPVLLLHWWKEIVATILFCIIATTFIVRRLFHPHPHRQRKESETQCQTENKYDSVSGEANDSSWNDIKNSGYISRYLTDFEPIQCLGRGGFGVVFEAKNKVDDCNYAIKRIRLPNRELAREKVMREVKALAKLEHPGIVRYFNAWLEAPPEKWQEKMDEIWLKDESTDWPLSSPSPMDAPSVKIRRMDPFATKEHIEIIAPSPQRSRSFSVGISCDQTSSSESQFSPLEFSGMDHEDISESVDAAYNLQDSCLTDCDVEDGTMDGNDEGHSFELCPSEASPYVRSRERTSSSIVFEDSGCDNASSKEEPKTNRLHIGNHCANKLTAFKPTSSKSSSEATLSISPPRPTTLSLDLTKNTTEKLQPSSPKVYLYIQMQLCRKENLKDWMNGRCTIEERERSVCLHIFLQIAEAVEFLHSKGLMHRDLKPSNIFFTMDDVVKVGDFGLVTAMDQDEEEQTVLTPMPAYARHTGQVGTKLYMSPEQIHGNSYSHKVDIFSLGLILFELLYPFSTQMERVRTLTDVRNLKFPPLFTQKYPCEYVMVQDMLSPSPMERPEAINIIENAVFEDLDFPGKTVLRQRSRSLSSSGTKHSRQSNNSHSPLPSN
# Insulin prom inh = TRM-6 insulin promoter activity inhibition. TRM-6 cells (human fetal islet line), insulin promoter-eGFP reporter, imaging; reporter expression induced with tamoxifen. AID 1273. 130,000 compounds, 0.9% hits. inhibition, % at 2 µM;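 active means inhibition above the mean plus 3 SD, with well images judged a real hit on visual review, cut at about 60% in these data, passing the limit was not always enough; inconclusive means inhibition over the cutoff but images rejected on review; inactive means inhibition not above the cutoff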
# Dynein inh conf = dynein cargo transport inhibition, confirmation; shares compounds with Dynein transport; calls only at 20 µM; 3617.4 GR-EGFP nuclear translocation imaging, dexamethasone-induced; 1,000 compounds, 69% hits;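 active means inhibition of receptor movement into the nucleus at or above a set limit in both runs, with normal cell brightness and cell count; inconclusive means limit reached in only one run, brightness and count normal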;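 further: dexamethasone at 1 µM final in well for 30 min; nuclear minus cytoplasmic GR-EGFP mean intensity difference in channel 2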
# * hit, by the source's call; i = inactive; ? = inconclusive; nt = no result given; + = active, no number.
SMILES,Autophagy HCS,Dynein transport,Insulin prom up,PERK inhibitor,Insulin prom inh,Dynein inh conf
Cc1cccc2cc3c(N)c(C(=O)N4CCc5ccccc54)sc3nc12,+,-11,4.4*,0,-233,i
CCN(CC(=O)NC(C)C)C(=O)[C@H](C)NC(=O)c1ccc(Br)cc1,i,0.99,0.08,1,-39,nt
Cc1ccc(C2C3CSCC=C3C(C#N)=C(N)C2(C#N)C#N)cc1 (stereo not given),i,-4.1*,-1.9,1,4,i
Cc1nnc(NN2CCOCC2)[nH]c1=O,i,0.4,0.11,1,nt,nt
O=C(O)c1ccc(S(=O)(=O)c2ccc(Sc3ccc(C(=O)O)c(C(=O)O)c3)cc2)cc1,i,0.51,0.18,0,nt,nt
CC(C)n1nnnc1-c1cccc(Cl)c1,i,-0.6,0.49,1,48,nt
CCOc1cc(NC(=O)c2ccco2)c(OCC)cc1NC(=O)Cc1cccc(OC)c1,i,0.28,-0.38,-1,5,nt
COc1ccc([N+](=O)[O-])c(S(=O)(=O)c2ccc(Cl)cc2)n1,nt,-4.9*,0.02,0,nt,+
O=C1c2ccccc2C(=O)N1Nc1ccccc1,i,0.45,nt,0,4,nt
Cc1cc(-c2ccccc2)c2c(=O)[nH][nH]c2n1,i,2.9,0.06,1,6,nt
O=C(O)CC/C(=N/NC(=O)c1cccs1)c1ccccc1,i,0.89,0.25,0,-15,nt
N#C/C(=C/c1ccc(N2CCCCC2)o1)c1cccc(F)c1,?,-4.3,nt,-2,-13,i
CC1(N(O)C=C2C=CC(=O)C=C2)CCCCC1=O (stereo not given),nt,-0.1,-0.56,1,nt,nt
O=[N+]([O-])c1ccc2nc(-c3ccncc3)[nH]c2c1,nt,-0.29,-0.61,1,nt,nt
Cc1onc(-c2ccc(Cl)cc2)c1-c1ccnn1S(=O)(=O)c1cccc(C(F)(F)F)c1,nt,1.2,-0.5,0,nt,nt
CSc1nn(-c2ccc(C(=O)OCC(=O)NC(=O)NC(C)C)cc2)c(=S)s1,i,2.9,0.57,-1,33,nt
CCCCNC1C(CC)C(CCC)C(C#N)(C#N)C1(C#N)C#N (stereo not given),i,-3.6*,0.76,-1,nt,+
Cc1ccc(S(=O)(=O)Nc2ccc3c(c2)nc2n3CCN(Cc3ccccc3)C2)cc1,i,-3.5*,0.61,0,0,i
Fc1cnc(N/N=C/c2ccc(-c3ccc(Br)cc3)o2)nc1N1CCOCC1,nt,-0.14,-0.25,-3,nt,nt
CC1CCN(CC(CS(=O)(=O)c2ccc([N+](=O)[O-])cc2)N2CCC(C)CC2)CC1 (stereo not given),nt,-4.7*,2.1,1,nt,+
O=[N+]([O-])c1ccc(Sc2ccccn2)nc1,nt,-0.92,0.48,1,nt,nt
O=C(NC(=S)Nc1nc2c(s1)CSc1ccccc1-2)c1ccccc1,i,-3.5*,nt,0,25,i
CCC(=O)c1cc(F)c(N2CCN(S(=O)(=O)c3ccc(C)cc3)CC2)cc1C,i,-0.43,-4,-1,nt,nt
CCc1cccc(NC(=O)Cc2ccc(OC)c(OC)c2)c1,i,-0.34,-1.2,0,-29,nt
COC(C[C@H]1O[C@H]1[C@H](O)COCc1ccccc1)OC,nt,-0.78,0,nt,nt,nt
SMILES,Autophagy HCS,Dynein transport,Insulin prom up,PERK inhibitor,Insulin prom inh,Dynein inh conf
COc1cccc(C2CC(C(F)(F)F)n3nc(C(=O)Nc4c(C)n(C)n(-c5ccccc5)c4=O)cc3N2)c1 (stereo not given),i,-0.0093,-0.05,2,nt,nt
CC(=O)/C(=C/c1ccccc1)C(=O)Nc1ccccc1C,i,-6.7*,-0.3,0,nt,+
O=c1c(Cl)c(Cl)cnn1Cc1ccccc1Cl,i,-3.9*,?,0,i,+
COCCCNC(=O)c1ccc2c3c(onc13)-c1ccccc1C2=O,nt,-4.9*,nt,-1,nt,+
C=C(C(=O)c1ccccc1)C(C(=C)C(=O)c1ccccc1)c1ccc(OC)cc1,nt,-3.8*,-1.3,-1,nt,+
Nc1c(C(=O)C2CC2)sc2nc(-c3ccccc3)cc(C(F)(F)F)c12,?,-6.1,nt,0,?,i
O=C(OCn1ncc(Br)c(Br)c1=O)c1ccc(F)cc1,i,-5.1*,nt,-1,-186,+
O=C(Nc1nc2ccc(Cl)cc2s1)C1CCCO1 (stereo not given),i,-0.56,0.19,0,6,nt
O=c1[nH]sc2ccccc12,i,-3.8*,0.77,1,-55,+
COc1ccc([N+](=O)[O-])c(S(=O)(=O)c2ccccc2)n1,nt,-5.5*,-0.03,0,nt,+
C=CCSc1nc2ccccc2n1C(=O)/C=C/c1cc(OC)c(OC)c(OC)c1,i,-6*,nt,0,29,+
O=C(NC1CCCC1)C(c1ccc(F)cc1)N(Cc1ccc(Cl)cc1)C(=O)CCl (stereo not given),+,-3.7*,0.52,0,-32,+
C[N+](C)(C)C(Cc1c[nH]c2ccccc12)C(=O)[O-] (stereo not given),nt,-0.35,-0.44,nt,nt,nt
CC1CCCCN1C(=O)Cn1cc(/C=C2/C(=O)Nc3ccccc32)c2ccccc21 (stereo not given),i,-0.11,0.17,-2,38,nt
Cc1ccsc1/C=C/C1=Cc2c(sc(NC(=O)CSc3n[nH]c(N)n3)c2C#N)C(C)(C)C1,i,-3.6*,nt,0,-61,i
N#Cc1cccc(N=c2ssnc2Cl)c1,i,-4.4,1.3,0,-7,+
CCOC(=O)C(=Cc1cc(=O)c(OC)co1)C(=O)OCC,i,-4*,?,1,-7,+
CCn1c(SCC(=O)N/N=C/c2ccccc2OCC(=O)O)nnc1-c1ccc(C)cc1,nt,-0.2,0.02,2,nt,nt
CCOc1ccc(C(=O)C(CCC(CN(C)C)C(=O)c2ccc(OCC)cc2)CN(C)C)cc1 (stereo not given),i,-4.1*,?,-1,nt,i
CC1C/C(=C/c2ccco2)C(=O)/C(=C/c2ccco2)C1 (stereo not given),i,-3.7,0.76,0,-24,+
COC(CN(C(=O)CCl)C(C(=O)NC1CCCC(C)C1C)c1ccc(C)cc1)OC (stereo not given),i,-4.3*,-0.1,0,0,+
CCOC(=O)c1c(-c2ccc(C)o2)csc1NC(=S)NC(=O)N(C)C,i,-3.8*,-0.7,-1,nt,i
COCCCNC(=O)c1ccccc1Oc1ccccc1,i,0.014,-0.49,0,17,nt
O=C(OCc1csc(Nc2ccccc2)n1)c1ccc(Cl)cc1,i,0.41,-0.96,1,nt,nt
Cc1nc(SCC2(C)CC2(Cl)Cl)n[nH]1 (stereo not given),i,0.66,0.22,2,60,nt
CCS(=O)(=O)c1ccc2oc(SCC(=O)NC34CC5CC(CC(C5)C3)C4)nc2c1,i,-0.069,nt,-1,-33,nt
CCOc1ccc(NS(=O)(=O)c2ccc(NC(=S)NC(=O)CC(C)C)cc2)cc1,i,1.5,-1.4,-2,-15,nt
Clc1nssc1=Nc1ccc(Br)cc1,i,-0.82,-0.76,1,21,nt
CCOC(=S)SCC(=O)Nc1ncc(C)s1,nt,-4.1*,0.46,1,nt,i
